# MrgX1 antagonist: antagonists of human MrgX1 receptor, primary screen, HEK293 cells, Fluo-4 calcium flux; BAM8-22 antagonism; hits give low values; B-score at 10 µM; 1.3% of 310,000 active; AID 588676, 2011;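 active means calcium-response B-score plate-corrected more than 3 library SD below zero, starting fluorescence within 5 deviations, no agonist response on first addition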;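 further: peak minus trough fluorescence over baseline after final BAM8-22 challenge near maximal dose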
# Target sequence (Q96LB2 whole entry, looked up): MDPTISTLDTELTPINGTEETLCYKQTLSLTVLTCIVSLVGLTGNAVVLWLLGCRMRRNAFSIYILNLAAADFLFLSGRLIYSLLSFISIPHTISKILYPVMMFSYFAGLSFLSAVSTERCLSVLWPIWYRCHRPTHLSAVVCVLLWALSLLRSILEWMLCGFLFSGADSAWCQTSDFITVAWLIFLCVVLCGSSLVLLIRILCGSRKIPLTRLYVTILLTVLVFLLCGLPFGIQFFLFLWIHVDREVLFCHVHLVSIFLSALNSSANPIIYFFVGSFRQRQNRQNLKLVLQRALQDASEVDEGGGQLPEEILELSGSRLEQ
# RGS4 inh: RGS4 inhibitors, primary screen, cell-based, HEK293 M3R inducible RGS4, calcium flux; Fluo-4 calcium flux; hits give high values; triggered by carbachol at its EC20; 0.45% of 310,000 active; B-score at 10 µM; Regulator of G-protein signaling 4 (Homo sapiens), P49798;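 active means B-score, a plate-corrected calcium signal, over three deviations above library mean, with baseline fluorescence within five deviations of library mean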;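 further: RGS4 expression induced by doxycycline in cells with stable M3 receptor; B-score is computed from the integrated fluorescence ratio over baseline after carbachol; higher B-score means a larger calcium signal and so more RGS4 inhibition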
# Target sequence (P49798 whole entry, looked up): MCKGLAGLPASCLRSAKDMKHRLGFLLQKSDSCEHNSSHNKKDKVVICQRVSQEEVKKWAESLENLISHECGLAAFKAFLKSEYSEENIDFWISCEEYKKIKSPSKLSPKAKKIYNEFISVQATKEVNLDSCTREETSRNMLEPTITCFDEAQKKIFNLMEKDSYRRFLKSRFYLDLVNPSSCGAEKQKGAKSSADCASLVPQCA
# MrgX1 PAM: positive allosteric modulators of MrgX1, primary screen, HEK293 cells, Fluo-4 calcium flux; B-score at 10 µM; Mas-related G-protein coupled receptor member X1 (Homo sapiens), Q96LB2; FDSS; hits give high values; 0.63% of 310,000 active;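 active means plate-corrected calcium response at least 3 library SD above typical, normal starting fluorescence, not activating the receptor alone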;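 further: compound read alongside a low EC10 to EC30 dose of BAM8-22 agonist; peak minus trough fluorescence over baseline measured at the second addition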
# MrgX1 agonist: agonists of human MrgX1 receptor, primary screen, HEK293 cells, Fluo-4 calcium flux; Mas-related G-protein coupled receptor member X1 (Homo sapiens), Q96LB2; Fluo-4 calcium fluorescence, agonist mode; hits give high values; B-score at 10 µM; 0.44% of 310,000 active;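 active means calcium response B-score plate-corrected fluorescence ratio at least 3 library SD, with starting fluorescence B-score inside 5 SD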
#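 Test system: HEK293 cells stably expressing human MrgX1 receptor; Input: fifteen thousand cells per well; Dosing: compound delivered in addition one of three; Schedule: overnight seeding, then 1 h dark dye loading; Technique: Fluo-4 NW calcium fluorescence; Measure: B-scored fluorescence response ratio; Controls: positive and negative controls per plate.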
# RGS4 pot: RGS4 potentiators or activators, primary screen, cell-based, HEK293 M3R inducible RGS4, calcium flux; carbachol calcium flux Fluo4; hits give low values; B-score at 10 µM; 0.92% of 310,000 active; AID 463111, 2010;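 active means B-score of the integrated calcium signal more than 4 SD below the library mean, with starting fluorescence not abnormally high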;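 further: negative B-score means reduced calcium response which marks RGS4 activation or potentiation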
#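 Test system: HEK293 cells with stable M3R and inducible RGS4; also added: carbachol at ECmax as muscarinic agonist stimulus; schedule: dye loading 30 min 37 °C, buffer rest 30 min RT; technique: kinetic calcium fluorescence imaging with Fluo4-AM dye, 2 µM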
# RGS4 activ val: reduced carbachol calcium response, RGS4-induced M3R cells, confirmation, RGS4 activator project, cell-based, HEK293 M3R/RGS4 inducible, calcium flux, duplicate; 89% of 1,100 active; shares compounds with RGS4 pot; inhibition, % at 10 µM; carbachol calcium flux Fluo4;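 active means inhibition above 3 SD of the buffer control wells, cut at about 41% in these data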;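 further: signal is the integrated peak-minus-minimum Fluo4 fluorescence over baseline ratio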
# M3R Ca counter: counter-screen for RGS4 activators: effect in non-induced cells; shares compounds with RGS4 pot; HEK293 M3R non-induced RGS4, Fluo4 calcium flux; after carbachol challenge at its EC90; inhibition, % at 10 µM; 82% of 1,100 active; AID 602283;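 active means inhibition exceeding 3 SD of buffer-only control wells, cut at about 26% in these data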;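 further: percent drop in integrated peak-minus-baseline over baseline Fluo4 ratio after carbachol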
# Active calls of the source: *; i = inactive; · = not tested or not shown. Rows were chosen to be rich in hits. Some 3.5% of all compounds tested hit in one or more screens of this group.
SMILES,MrgX1 antagonist,RGS4 inh,MrgX1 PAM,MrgX1 agonist,RGS4 pot,RGS4 activ val,M3R Ca counter
CCCC[C@@H]1CNCCN1CCc1cc(C(F)(F)F)cc(C(F)(F)F)c1,i,i,i,i,-7.88*,93.0*,85.8*
CCOC(=O)N1CCN(S(=O)(=O)CCNC(=O)c2ccc(F)cc2)CC1,i,i,i,i,i,·,·
CC(C)n1nnc(-c2ccc(OCc3ccccc3F)cc2)n1,i,i,i,i,i,·,·
COc1ccc(/C=N/NC(=O)c2cc(C(C)(C)C)[nH]n2)cc1COc1ccc(F)cc1F,i,i,i,i,-12.1*,73.5*,27.3*
COc1ccc(C(=O)c2cnc3ccccc3c2-c2ccccc2)cc1,i,i,i,i,-8.56*,85.5*,66.3*
C=CCn1c(-c2ccccc2[N+](=O)[O-])n[nH]c1=S,i,i,i,i,i,·,·
O=C(c1ccc2c(c1)OCO2)C1CCCN(C2CCN(CCc3ccccc3)CC2)C1 (stereo not given),i,i,i,i,-13.2*,87.0*,55.3*
Cc1nc(SCC(=O)NCc2ccco2)c2c(C)c(C)sc2n1,i,i,i,i,i,·,·
CCn1c(CNC(=O)c2ccco2)nnc1SCC(=O)Nc1cc(F)ccc1C,i,i,i,i,i,·,·
Cc1cc(C)cc(-n2c(C)cc(/C=C3\C(=N)N4N=C(CC(C)C)SC4=NC3=O)c2C)c1,i,i,i,i,-7.84*,·,·
COc1ccccc1CNS(=O)(=O)c1ccc2c(c1)CC(C)N2C(=O)C1CCC1 (stereo not given),i,i,i,i,i,·,·
OC(C#CCCN1CCCCC1)(c1ccccc1)C1CCCCC1 (stereo not given),i,i,i,i,-8.97*,91.5*,95.8*
CC(Oc1ccc(Cl)cc1Cl)C(=O)NNC(=O)c1ccncc1 (stereo not given),i,i,i,i,i,·,·
CCCCN(C(=O)c1ccc2c(c1)OCCO2)c1c(N)n(CC(C)C)c(=O)[nH]c1=O,i,i,i,i,i,·,·
COc1[nH]c(/N=C/c2ccccc2)c(C#N)c1C#N,i,i,i,i,-8.37*,0.0,0.0
Cc1ccc(NC(=S)NC2CCSc3ccccc32)cc1C (stereo not given),i,i,i,i,-8.75*,92.0*,92.8*
CC(C)(C)c1cc(-c2csc(Nc3ccccc3)[n+]2Cc2ccc(C(=O)O)cc2)cc(C(C)(C)C)c1O,-9.48*,i,i,i,-10.8*,93.5*,97.3*
Cc1ccc(C2=NN(C(=O)CCl)C(c3ccco3)C2)o1 (stereo not given),·,i,·,·,i,·,·
O=[N+]([O-])c1cccc(-c2ccc(/C=N/Nc3nc(N4CCCCC4)nc(N4CCCCC4)n3)o2)c1,i,i,i,i,-12.6*,81.0*,83.8*
Cc1ccc(C(=O)C(C)OC(=O)CN2C(=O)NC3(CCCC3)C2=O)cc1 (stereo not given),i,i,i,i,i,·,·
N#C/C(=N/Nc1ccc(OC(F)(F)F)cc1)C(N)=S,i,i,i,i,i,·,·
COc1ccc(C)cc1Nc1n[n+](-c2ccccc2)c(-c2ccc(SC)cc2)s1,i,i,i,i,i,·,·
C(=N\n1cnnc1)/c1ccccn1,i,i,i,i,i,·,·
COc1c(C(=O)Nc2ccc(Cc3ccncc3)cc2)ccc2ccccc12,i,i,i,i,-12.7*,92.0*,86.3*
O=C(c1ccc2nc(-c3ccco3)c(-c3ccco3)nc2c1)N1CCN(c2ccccc2)CC1,i,i,i,i,-12.7*,91.5*,46.3*
SMILES,MrgX1 antagonist,RGS4 inh,MrgX1 PAM,MrgX1 agonist,RGS4 pot,RGS4 activ val,M3R Ca counter
COc1ccccc1/C=N/NC(=O)NC12CC3CC(CC(C3)C1)C2,i,i,i,i,i,·,·
O=[N+]([O-])c1ccc(Nc2nc(NC3CCCCC3)nc(N3CCCC3)n2)cc1,i,i,i,i,i,·,·
CC(C)c1ccc(-c2cc(C(=O)N3CCOCC3)c3cc(Br)ccc3n2)cc1,i,i,i,i,-8.39*,80.5*,37.8*
Cc1cc(C)n2nc(C(=O)Nc3ccc(S(=O)(=O)N(C)C)cc3)nc2n1,i,i,i,i,i,·,·
Cc1ccc(C(=O)N(CCc2ccccc2)Cc2ccccc2)cc1S(=O)(=O)N1CCCCC1,i,i,i,i,-8.51*,91.0*,49.8*
O=C(Nc1ccc(CN2CCOCC2)cc1)c1cc2ccccc2o1,i,i,i,i,i,·,·
CC(C)Nc1nc(NC(C)C)nc(N(C#N)CCOc2ccc(Cl)cc2Cl)n1,i,i,i,i,-7.76*,63.0*,83.8*
CC1C(=NO)C(C)C(c2ccccc2)NC1c1ccccc1 (stereo not given),i,i,i,i,i,·,·
Cn1cc([N+](=O)[O-])c(C(=O)N(Cc2ccccc2)Cc2ccccc2)n1,i,i,i,i,i,·,·
CCOC(=O)C(=CNc1cc(Cl)c(-c2ccco2)c(Cl)c1)C(=O)OCC,i,i,i,i,-7.84*,81.5*,83.8*
Cc1ccc(NC(=O)c2cc(-c3cccs3)nc3ccccc23)nc1,i,i,i,i,-7.86*,78.0*,0.0
COC(=O)c1ccc(CN2CCC(CO)(Cc3ccccc3Cl)CC2)cc1,i,i,i,i,-7.76*,91.5*,59.8*
Cc1cc(C(=O)OCc2nnc(-c3ccccc3)o2)c(C)n1-c1ccccc1,i,i,i,i,-8.9*,93.5*,84.8*
CCOC(=O)C1CCN(S(=O)(=O)c2ccc3c(c2)CC(C)N3C(=O)C2CCC2)CC1 (stereo not given),i,i,i,i,-8.22*,57.0*,0.0
O=C(NCc1ccccc1)c1ccc(C2SCC(=O)N2Cc2ccccc2)cc1 (stereo not given),i,i,i,i,-7.9*,88.0*,55.3*
C[C@H](NC(=O)c1nc[nH]c1C(=O)N[C@@H](CCCCNC(=O)OC(C)(C)C)C(=O)OC(C)(C)C)C(=O)OCc1ccccc1,i,i,i,i,i,·,·
COc1ccc(-c2csc(NC(=O)COc3ccc(N(C)S(=O)(=O)c4ccc(C)cc4)cc3)n2)cc1,i,i,i,i,i,·,·

# High-throughput results as filed in PubChem BioAssay.
